Results as given in ChEMBL document CHEMBL4257441, “Protection effect of intracellular melanin from Lachnum YM156 and Haikunshenxi capsule combination on adenine-induced chronic renal failure in mice” (Medchemcomm, 2017).

Legend:
[1] = tested on: Mus musculus; assay: Protective effect against adenine-induced chronic renal failure in ig dosed Kunming mouse assessed as increase in nephridial GSH levels administered as qd for 4 successive weeks by colorimetric method; format: functional, organism-based
Summary of the method: (§1)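 Male Kunming mice (20 ± 5 g) given dietary adenine to induce CRF, then dosed orally at 100 or 200 mg kg–1, with or without Haikunshenxi capsule; n = 10 per group. Kidney homogenate assayed for SOD and CAT (U mg–1 protein), GSH-Px (U L–1), GSH (mg g–1 protein) and MDA (nmol mL–1).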

[2] = tested on: Mus musculus; assay: Protective effect against adenine-induced chronic renal failure in Kunming mouse assessed as nephridial GSH levels at 200 mg/kg, ig qd administered for 4 successive weeks by colorimetric method (reference value: 3.05 +/- 0.11 mg/g); format: functional
[3] = tested on: Mus musculus; assay: Protective effect against adenine-induced chronic renal failure in Kunming mouse assessed as nephridial IL-6 levels at 100 mg/kg, ig qd administered for 4 successive weeks with haikunshenxi capsule (reference value: 20.85 +/- 0.11 pg/ml); format: functional
[4] = Cytotoxicity against human HepG2 cells assessed as cell viability at 1 to 300 ug/ml after 24 hrs by MTT assay relative to control; format: cell-based; conditions: read-out: Activity
Summary of the method: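 HepG2 cells exposed to the melanin were read by MTT absorbance. Viability (% of control) is calculated as treated-well absorbance ×100 / control-well absorbance.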

[5] = tested on: Mus musculus; assay: Protective effect against adenine-induced chronic renal failure in ig dosed Kunming mouse assessed as decrease in nephridial iNOS levels administered as qd for 4 successive weeks with haikunshenxi capsule; format: functional, organism-based
Summary of the method: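 CRF model made by chronic dietary adenine in male Kunming mice (20 ± 5 g); oral dosing at 100 or 200 mg kg–1, alone or with Haikunshenxi capsule; ten mice per group. Kidney tissue TNF-α, IL-1β and IL-6 measured as pg per mg protein, and iNOS activity as U mg–1 protein.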

[6] = tested on: Mus musculus; assay: Protective effect against adenine-induced chronic renal failure in ig dosed Kunming mouse assessed as decrease in nephridial MDA levels administered as qd for 4 successive weeks by thiobarbituric acid method; format: functional, organism-based; summary of the method: as §1
[7] = tested on: Mus musculus; assay: Protective effect against adenine-induced chronic renal failure in Kunming mouse assessed as nephridial GSH-PX levels at 200 mg/kg, ig qd administered for 4 successive weeks by colorimetric method (reference value: 688.45 +/- 12.67 U/L); format: functional
[8] = tested on: Mus musculus; assay: Protective effect against adenine-induced chronic renal failure in Kunming mouse assessed as nephridial iNOS levels at 200 mg/kg, ig qd administered for 4 successive weeks with haikunshenxi capsule (reference value: 1.98 +/- 0.12 U/mg); format: functional
[9] = tested on: Mus musculus; assay: Protective effect against adenine-induced chronic renal failure in Kunming mouse assessed as nephridial IL-6 levels at 200 mg/kg, ig qd administered for 4 successive weeks with haikunshenxi capsule (reference value: 20.85 +/- 0.11 pg/ml); format: functional
[10] = tested on: Mus musculus; assay: Protective effect against adenine-induced chronic renal failure in Kunming mouse assessed as kidney index at 200 mg/kg, ig qd administered for 4 successive weeks measured 24 hrs post last dose (reference value: 1.94 +/- 0.03 mg/g); format: functional
Summary of the method: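 Male Kunming mice (20 ± 5 g) were housed on a 12 h light/dark cycle at 18–20 °C. Chronic renal failure was induced by long-term dietary adenine. The melanin was given orally at 100 or 200 mg kg–1, alone or with Haikunshenxi capsule as positive drug, with ten mice per group. Weight growth rate (%) and kidney index (mg g–1) were recorded.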

[11] = tested on: Mus musculus; assay: Protective effect against adenine-induced chronic renal failure in Kunming mouse assessed as nephridial TNF-alpha levels at 200 mg/kg, ig qd administered for 4 successive weeks with haikunshenxi capsule (reference value: 250.15 +/- 8.10 pg/ml); format: functional

In the case of `Cc1c(=O)c(=O)c2c3c[nH]c4c(C)c(=O)c(=O)c(c5c[nH]c1c52)c43`, the Activity [1] is reported as “Dose-dependent effect”, the Activity [2] is reported as 4.84 mg/g and the Activity [3] is reported as 12.07 pg/mL. The viability at 24 h [4] was 100%, the Activity [5] was “Dose-dependent effect” and the Activity [6] was “Dose-dependent effect”. The Activity [7] was 790.43 U/L, the Activity [8] was 0.68 U/mg and the Activity [9] was 10.74 pg/mL. For the same compound, the Activity [10] was 1.35 mg/g and the Activity [11] was 84.35 pg/mL.
